According to ChEMBL document CHEMBL1221298, “InCl3 mediated one-pot multicomponent synthesis, anti-microbial, antioxidant and anticancer evaluation of 3-pyranyl indole derivatives” (Bioorg Med Chem Lett, 2010):
Values after ≈ are worked out from the molar mass of the structure shown.

Tests used:
Assay type in all cases: functional
Staphylococcus aureus [1] = experiment: microbe, parasite or virus in culture; conditions: ATCC 9144, 24 h, read-out: IZ
Bacillus cereus [2] = experiment: Antimicrobial activity against Bacillus cereus ATCC 11778 at 100 ug/ml after 24 hrs by paper disk diffusion method; conditions: ATCC 11778, 24 h, read-out: IZ
Escherichia coli [3] = experiment: microbe, parasite or virus in culture; conditions: ATCC 25922, 24 h, read-out: IZ
Klebsiella pneumoniae [4] = experiment: microbe, parasite or virus in culture; conditions: ATCC 11298, 24 h, read-out: IZ
Staphylococcus aureus [5] = experiment: microbe, parasite or virus in culture; conditions: ATCC 9144, 24 h
Bacillus cereus [6] = experiment: microbe, parasite or virus in culture; conditions: ATCC 11778, 24 h
Escherichia coli [7] = experiment: microbe, parasite or virus in culture; conditions: ATCC 25922, 24 h
Klebsiella pneumoniae [8] = experiment: microbe, parasite or virus in culture; conditions: ATCC 11298, 24 h
[9] = tested on: Radical scavenging activity; experiment: Antioxidant activity assessed as DPPH radical scavenging activity at 50 ug/ml; conditions: at 50 µg/mL
Summary of the method: (§1)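 Each test sample was mixed with 1 ml DPPH in methanol, incubated at 37 °C for 30 min, and read spectrophotometrically at 517 nm with a blank reading. Scavenging % was expressed as the absorbance decrease at 517 nm relative to DPPH solution without test sample.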

[10] = tested on: Radical scavenging activity; experiment: Antioxidant activity assessed as DPPH radical scavenging activity at 100 ug/ml; conditions: at 100 µg/mL
Summary of the method: as §1

[11] = tested on: Radical scavenging activity; experiment: Antioxidant activity assessed as DPPH radical scavenging activity at 200 ug/ml; conditions: at 200 µg/mL
Summary of the method: as §1

[12] = tested on: Radical scavenging activity; experiment: Antioxidant activity assessed as DPPH radical scavenging activity at 400 ug/ml; conditions: at 400 µg/mL
Summary of the method: as §1

[13] = tested on: Radical scavenging activity; experiment: Antioxidant activity assessed as DPPH radical scavenging activity
Summary of the method: as §1

[14] = Antioxidant activity assessed as ABTS radical scavenging activity at 50 ug/ml; conditions: at 50 µg/mL
Summary of the method: (§2)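 Test samples at 50, 100, 200 and 400 ug/ml were each mixed with 1 ml of freshly prepared ABTS radical cation solution, adjusted to absorbance 0.7–0.9 at 734 nm. Mixtures reacted 2 h in the dark, then absorbance was read at 734 nm against a blank. Scavenging % was taken as the absorbance decrease relative to ABTS solution without test sample.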

[15] = Antioxidant activity assessed as ABTS radical scavenging activity at 100 ug/ml; conditions: at 100 µg/mL
Summary of the method: as §2

[16] = Antioxidant activity assessed as ABTS radical scavenging activity at 200 ug/ml; conditions: at 200 µg/mL
Summary of the method: as §2

[17] = Antioxidant activity assessed as ABTS radical scavenging activity at 400 ug/ml; conditions: at 400 µg/mL
Summary of the method: as §2

[18] = Antioxidant activity assessed as ABTS radical scavenging activity
Summary of the method: as §2

MCF7 = experiment: Cytotoxicity against human MCF7 cells after 24 hrs by MTT assay; conditions: MCF7, 24 h
Summary of the method: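 Exponentially growing cells plated at 10⁴ cells/well and allowed to attach, then exposed to test compounds or doxorubicin (dissolved in 0.1% DMSO, diluted in medium; range 1–100) for 24 h; controls received medium with 0.1% DMSO. MTT (1 mg/ml) added for 4 h at 37 °C, formazan dissolved in DMSO, absorbance read at 540 nm; % cytotoxicity calculated from blank-corrected absorbances versus control.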

Structure (SMILES): N#CC1=C(N)OC(c2c[nH]c3ccccc23)=C(C#N)C1c1ccccc1 (stereo not given)
- zone of inhibition at 100 µg/mL (Staphylococcus aureus [1]): 22 mm
- zone of inhibition at 100 µg/mL (Bacillus cereus [2]): 16 mm
- zone of inhibition at 100 µg/mL (Escherichia coli [3]): 18 mm
- zone of inhibition at 100 µg/mL (Klebsiella pneumoniae [4]): 18 mm
- MIC (Staphylococcus aureus [5]): 15.2 µg/mL (≈ 44.9 µM)
- MIC (Bacillus cereus [6]): 18.5 µg/mL (≈ 54.7 µM)
- MIC (Escherichia coli [7]): 19.6 µg/mL (≈ 57.9 µM)
- MIC (Klebsiella pneumoniae [8]): 20.2 µg/mL (≈ 59.7 µM)
- Activity [9]: 38%
- Activity [10]: 46%
- Activity [11]: 49.7%
- Activity [12]: 51.2%
- IC50 [13]: 308.2 µg/mL (≈ 911 µM)
- Activity [14]: 14.4%
- Activity [15]: 19.3%
- Activity [16]: 24.5%
- Activity [17]: 26.7%
- IC50 [18]: 993.66 µg/mL (≈ 2940 µM)

Structure (SMILES): O=C1O[C@H]([C@@H](O)CO)C(O)=C1O [ASCORBIC ACID]
- Activity [9]: 77.2%
- Activity [10]: 79.7%
- Activity [11]: 82.3%
- Activity [12]: 85.3%
- IC50 [13]: < 50 µg/mL
- Activity [14]: 28.8%
- Activity [15]: 29.7%
- Activity [16]: 31.5%
- Activity [17]: 33.4%
- IC50 [18]: 650 µg/mL (≈ 3690 µM)

Structure (SMILES): COc1ccc(C2C(C#N)=C(N)OC(c3c[nH]c4ccccc34)=C2C#N)cc1 (stereo not given)
- zone of inhibition at 100 µg/mL (Staphylococcus aureus [1]): 21 mm
- zone of inhibition at 100 µg/mL (Bacillus cereus [2]): 16 mm
- zone of inhibition at 100 µg/mL (Escherichia coli [3]): 18 mm
- zone of inhibition at 100 µg/mL (Klebsiella pneumoniae [4]): 19 mm
- MIC (Staphylococcus aureus [5]): 15.4 µg/mL (≈ 41.8 µM)
- MIC (Bacillus cereus [6]): 24.5 µg/mL (≈ 66.5 µM)
- MIC (Escherichia coli [7]): 23.4 µg/mL (≈ 63.5 µM)
- MIC (Klebsiella pneumoniae [8]): 19.6 µg/mL (≈ 53.2 µM)
- Activity [9]: 53.6%
- Activity [10]: 56.9%
- Activity [11]: 59.9%
- Activity [12]: 60.2%
- IC50 [13]: < 50 µg/mL
- Activity [14]: 12.4%
- Activity [15]: 20%
- Activity [16]: 26.4%
- Activity [17]: 28.7%
- IC50 [18]: 858.69 µg/mL (≈ 2330 µM)

Structure (SMILES): N#CC1=C(N)OC(c2c[nH]c3ccccc23)=C(C#N)C1c1ccccc1Cl (stereo not given)
- zone of inhibition at 100 µg/mL (Staphylococcus aureus [1]): 24 mm
- zone of inhibition at 100 µg/mL (Bacillus cereus [2]): 17 mm
- zone of inhibition at 100 µg/mL (Escherichia coli [3]): 21 mm
- zone of inhibition at 100 µg/mL (Klebsiella pneumoniae [4]): 20 mm
- MIC (Staphylococcus aureus [5]): 12.4 µg/mL (≈ 33.3 µM)
- MIC (Bacillus cereus [6]): 16.4 µg/mL (≈ 44 µM)
- MIC (Escherichia coli [7]): 16.5 µg/mL (≈ 44.3 µM)
- MIC (Klebsiella pneumoniae [8]): 16.1 µg/mL (≈ 43.2 µM)
- Activity [9]: 27.9%
- Activity [10]: 34%
- Activity [11]: 39.6%
- Activity [12]: 45.7%
- IC50 [13]: 467.49 µg/mL (≈ 1250 µM)
- Activity [14]: 8.5%
- Activity [15]: 10.4%
- Activity [16]: 14.5%
- Activity [17]: 21.4%
- IC50 [18]: > 1000 µg/mL

Structure (SMILES): N#CC1=C(N)OC(c2c[nH]c3ccccc23)=C(C#N)C1c1cc(Br)c2c(c1)OCO2 (stereo not given)
- zone of inhibition at 100 µg/mL (Staphylococcus aureus [1]): 19 mm
- zone of inhibition at 100 µg/mL (Bacillus cereus [2]): 13 mm
- zone of inhibition at 100 µg/mL (Escherichia coli [3]): 17 mm
- zone of inhibition at 100 µg/mL (Klebsiella pneumoniae [4]): 16 mm
- MIC (Staphylococcus aureus [5]): 23.5 µg/mL (≈ 50.9 µM)
- MIC (Bacillus cereus [6]): 28.7 µg/mL (≈ 62.2 µM)
- MIC (Escherichia coli [7]): 27.3 µg/mL (≈ 59.2 µM)
- MIC (Klebsiella pneumoniae [8]): 24.8 µg/mL (≈ 53.8 µM)
- Activity [9]: 20.3%
- Activity [10]: 23.8%
- Activity [11]: 25.8%
- Activity [12]: 22.8%
- IC50 [13]: 1779.24 µg/mL (≈ 3860 µM)
- Activity [14]: 5.7%
- Activity [15]: 6.4%
- Activity [16]: 10%
- Activity [17]: 12.5%
- IC50 [18]: > 1000 µg/mL

Structure (SMILES): COc1cccc2c1C(=O)c1c(O)c3c(c(O)c1C2=O)C[C@@](O)(C(=O)CO)C[C@@H]3O[C@H]1C[C@H](N)[C@H](O)[C@H](C)O1 [DOXORUBICIN]
- GI50 (MCF7): 0.02 µM
- TGI (MCF7): 0.21 µM

Structure (SMILES): N#CC1=C(N)OC(c2c[nH]c3ccccc23)=C(C#N)C1c1cccc2ccccc12 (stereo not given)
- zone of inhibition at 100 µg/mL (Staphylococcus aureus [1]): 15 mm
- zone of inhibition at 100 µg/mL (Bacillus cereus [2]): 16 mm
- zone of inhibition at 100 µg/mL (Escherichia coli [3]): 16 mm
- zone of inhibition at 100 µg/mL (Klebsiella pneumoniae [4]): 15 mm
- MIC (Staphylococcus aureus [5]): 28.6 µg/mL (≈ 73.6 µM)
- MIC (Bacillus cereus [6]): 26.2 µg/mL (≈ 67.5 µM)
- MIC (Escherichia coli [7]): 28 µg/mL (≈ 72.1 µM)
- MIC (Klebsiella pneumoniae [8]): 33.2 µg/mL (≈ 85.5 µM)
- Activity [9]: 18.8%
- Activity [10]: 21.8%
- Activity [11]: 22.8%
- Activity [12]: 26.4%
- IC50 [13]: 1599.62 µg/mL (≈ 4120 µM)
- Activity [14]: 4.7%
- Activity [15]: 6.8%
- Activity [16]: 7.7%
- Activity [17]: 10.4%
- IC50 [18]: > 1000 µg/mL
- GI50 (MCF7): 18.2 µM
- LC50 (concentration killing 50% of cells) (MCF7): 80.2 µM
- TGI (MCF7): 33.9 µM
